Assay results collected from several papers.
Compare with care: the assays were run in different laboratories. Values after ≈ are worked out from the molar mass of the structure shown.

Structure (SMILES)	tested on	assay	setting	quantity	value
O=C(Nc1cccc2ccccc12)c1ccc(COC(Cn2ccnc2)c2ccc(Cl)cc2Cl)cc1 (centres unmarked)	Nakaseomyces glabratus	microbial growth, broth dilution	–	MIC80	8 µg/mL (≈ 15.5 µM)
Cc1n[nH]c2ccc3nc(-c4ccc(C(=O)NCCN(C)C)cc4F)c4c(c3c12)CCCCC4	HCC827	cell growth or viability	72 h	GI50	4.87 µM
CCCCn1cnc2ccc(-c3ccc(NC(=O)NC(C)(C)C)nc3)cc2c1=O	HCC827	cell growth or viability, CCK-8	72 h	IC50	3.97 µM
COc1cc(C2=CCCCc3c2ccc(OC)c3OC(C)c2cnc([N+](=O)[O-])n2C)cc(OC)c1OC (centres unmarked)	–	tubulin polymerisation, inhibitor	20 min	IC50	> 20 µM
CCCCn1cnc2ccc(-c3ccc(NC(=O)NCc4ccccc4)nc3)cc2c1=O	HCC827	cell growth or viability, CCK-8	72 h	IC50	0.32 µM
O=C(Nc1ccc(C(F)(F)F)cc1)c1ccc(COC(Cn2ccnc2)c2ccc(Cl)cc2Cl)cc1 (centres unmarked)	Nakaseomyces glabratus	microbial growth, broth dilution	–	MIC80	0.125 µg/mL (≈ 0.234 µM)
CCCCn1cnc2ccc(-c3ccc(NC(=O)NCCC)nc3)cc2c1=O	HCC827	cell growth or viability, CCK-8	72 h	IC50	> 10 µM
Cc1n[nH]c2ccc3nc(-c4ccc(C(=O)NCCN(C)C)cc4)c4c(c3c12)CCCC4	HCC827	cell growth or viability	72 h	GI50	4.07 µM
CCCn1cnc2ccc(-c3ccc(N4CCC(C)CC4=O)nc3)cc2c1=O (centres unmarked)	HCC827	cell growth or viability, CCK-8	72 h	IC50	> 10 µM
Cc1n[nH]c2ccc3nc(-c4ccc(C(=O)NCCN(C)C)cc4F)c4c(c3c12)CCCC4	HCC827	cell growth or viability	72 h	GI50	0.611 µM
COc1cc(C2=CCCc3c2ccc(OC)c3OCc2cnc([N+](=O)[O-])n2C)cc(OC)c1OC	–	tubulin polymerisation, inhibitor	20 min	IC50	> 20 µM
Cc1nc(Nc2ncc(C(=O)Nc3c(C)cccc3Cl)s2)cc(N2CC[C@H](O)C2)n1	Daudi	cell growth or viability, ATP luminescence	10 µM, 72 h	inhibition	75%
O=C(Nc1ccccc1)c1ccc(COC(Cn2ccnc2)c2ccc(Cl)cc2Cl)cc1 (centres unmarked)	Nakaseomyces glabratus	microbial growth, broth dilution	–	MIC80	0.25 µg/mL (≈ 0.536 µM)
CCCn1cnc2ccc(-c3ccc(NC(=O)CC4CCC4)nc3)cc2c1=O	HCC827	cell growth or viability, CCK-8	72 h	IC50	1.21 µM
CC(C)(C)c1cc(NC(=O)Nc2ccc(-c3cn4c(n3)sc3cc(OCCN5CCOCC5)ccc34)cc2)no1	HCC827	cell growth or viability	72 h	GI50	> 10 µM
O=C(Nc1cccc(Cl)c1)c1ccc(COC(Cn2ccnc2)c2ccc(Cl)cc2Cl)cc1 (centres unmarked)	Nakaseomyces glabratus	microbial growth, broth dilution	–	MIC80	0.25 µg/mL (≈ 0.499 µM)
COc1cc(C2=CCCc3c2ccc(OC)c3OC(C)c2cnc([N+](=O)[O-])n2C)cc(OC)c1OC (centres unmarked)	–	tubulin polymerisation, inhibitor	20 min	IC50	> 20 µM
